Source: article PMC4233149 (Clinical cancer research : an official journal of the …, 2014)

Columns and labels:
pSer9 GSK3β = assay: PD biomarker in platelet-rich plasma; assay type: in vivo, human; details: PRP; for mean pSer9 GSK3β signal, % of baseline levels: 200mg QW, n=11
advanced solid tumors = assay: Tumor response; assay type: in vivo, human
Method in brief: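 Radiological disease status was assessed by RECIST 1.1 at baseline and every 8 weeks during oral weekly dosing.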

Permeability = assay type: physicochemical; details: across physiological pH ranges
[1] = alternate days (QOD), previously established; cited from earlier work
[2] = observed in the earlier QOD dose-escalation study; cited from earlier work

NC1(c2ccc(-c3nc4ccn5c(=O)[nH]nc5c4cc3-c3ccccc3)cc2)CCC1 [MK-2206]
time of maximum suppression of pSer9 GSK3β post-MK-2206 (pSer9 GSK3β; 60mg QOD): 6 h | mean pSer9 GSK3β levels, % of baseline levels (pSer9 GSK3β; 60mg QOD, 3h): 76.8% | mean pSer9 GSK3β levels, % of baseline levels (pSer9 GSK3β; 60mg QOD, 6h): 67.5% | mean pSer9 GSK3β levels, % of baseline levels (pSer9 GSK3β; 60mg QOD, 24h): 102.9% | mean pSer9 GSK3β signal, % of baseline levels (pSer9 GSK3β; 24h): 65.0% | mean pSer9 GSK3β signal, % of baseline levels (pSer9 GSK3β; 48h): 82.3% | mean pSer9 GSK3β signal, % of baseline levels (pSer9 GSK3β; 96h): 91.4% | mean pSer9 GSK3β signal, % of baseline levels (pSer9 GSK3β; 168h): 117.2% | reduction in RECIST measurements of target lesions (advanced solid tumors; 150mg QW, 8 weeks, one patient with ER/PR positive, HER2 negative metastatic breast cancer, PIK3CA exon 20 mutation): 22% | total time on treatment (advanced solid tumors; 150mg QW, breast cancer patient, before disease progression): 24 weeks | CA15-3 level after treatment (advanced solid tumors; 150mg QW, breast cancer patient, from 6853U/ml): 4399 U/ml | reduction in CA15-3 (advanced solid tumors; 150mg QW, same breast cancer patient): ~36% | duration of RECIST SD (range) (advanced solid tumors; two patients with CRPC): 6.5-7.5 months | permeability (Permeability): high permeability | maximum tolerated dose (MTD) [1]: 60 mg | half-life [2]: 60 to 80 h
